Compound activity (PubChem BioAssay)
PostGolgi yeast: growth inhibition of a yeast mutant, post-Golgi transport screen; inhibition, % at 10 µM; AID 739; post-Golgi transport phenotypic cell assay; 0.9% of 98,000 active;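 further: yeast cells grown in 1536-well plates; yeast grown about 18 h at 30C before absorbance read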
PostGolgi ctrl: inhibits growth of the yeast control strain | AID 738 | 5% of 98,000 active | inhibition, % at 10 µM | efflux-deficient yeast background strain, growth absorbance A615, 16 h
Calb biofilm kill: kills Candida albicans biofilms; C. albicans biofilm + clotrimazole, Alamar Blue; inhibition, % at 6 µM; 0.14% of 85,000 active; AID 834;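 active means inhibition above 20%; inactive means inhibition below 20%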;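 further: preformed 24 hr biofilms exposed to compound for 48 hr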
Ecoli tolC: growth inhibitors of E. coli BW25113 tolC mutant; OD615; growth inhibition, % at 10 µM (by protocol); 2.2% of 65,000 active;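 active means growth inhibition at or above a cutoff equal to the mean over every tested compound plus 3 SD, cut at about 60% in these data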;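 further: growth measured after 20 h incubation at 37 °C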
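Test system: tolC-deleted E. coli BW25113 | Medium: LB with kanamycin 50 µg/mL | Compound dosing: Single concentration, 10 µM final per compound | Schedule: 37 °C, 20 h exposure | Measured by: OD at 615 nm | Evaluation: Percent growth inhibition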
PTK2B oligo ant: antagonists of human Pyk2 oligomerization | Q14289 | Q293 cells, Pyk2 FERM NanoBiT luminescence; hits give low values | z-score (the deposit names both 25 µM and 10 µM) | 0.83% of 99,000 active | AID 1347419;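 active means Z-score of -3 or lower, scaled per plate to the spread of control and sample wells; inactive means z-score above -3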;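 further: negative z-score means lost luminescence so less FERM oligomerization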
FAK blocker: FAK (human) kinase inhibition | AID 727 | inhibition, %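 (tested at 7 µM)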 | biochemical FAK kinase activity assay | 0.84% of 97,000 active; in the data active means inhibition above about 19%
Target sequence (Q05397 whole entry, looked up): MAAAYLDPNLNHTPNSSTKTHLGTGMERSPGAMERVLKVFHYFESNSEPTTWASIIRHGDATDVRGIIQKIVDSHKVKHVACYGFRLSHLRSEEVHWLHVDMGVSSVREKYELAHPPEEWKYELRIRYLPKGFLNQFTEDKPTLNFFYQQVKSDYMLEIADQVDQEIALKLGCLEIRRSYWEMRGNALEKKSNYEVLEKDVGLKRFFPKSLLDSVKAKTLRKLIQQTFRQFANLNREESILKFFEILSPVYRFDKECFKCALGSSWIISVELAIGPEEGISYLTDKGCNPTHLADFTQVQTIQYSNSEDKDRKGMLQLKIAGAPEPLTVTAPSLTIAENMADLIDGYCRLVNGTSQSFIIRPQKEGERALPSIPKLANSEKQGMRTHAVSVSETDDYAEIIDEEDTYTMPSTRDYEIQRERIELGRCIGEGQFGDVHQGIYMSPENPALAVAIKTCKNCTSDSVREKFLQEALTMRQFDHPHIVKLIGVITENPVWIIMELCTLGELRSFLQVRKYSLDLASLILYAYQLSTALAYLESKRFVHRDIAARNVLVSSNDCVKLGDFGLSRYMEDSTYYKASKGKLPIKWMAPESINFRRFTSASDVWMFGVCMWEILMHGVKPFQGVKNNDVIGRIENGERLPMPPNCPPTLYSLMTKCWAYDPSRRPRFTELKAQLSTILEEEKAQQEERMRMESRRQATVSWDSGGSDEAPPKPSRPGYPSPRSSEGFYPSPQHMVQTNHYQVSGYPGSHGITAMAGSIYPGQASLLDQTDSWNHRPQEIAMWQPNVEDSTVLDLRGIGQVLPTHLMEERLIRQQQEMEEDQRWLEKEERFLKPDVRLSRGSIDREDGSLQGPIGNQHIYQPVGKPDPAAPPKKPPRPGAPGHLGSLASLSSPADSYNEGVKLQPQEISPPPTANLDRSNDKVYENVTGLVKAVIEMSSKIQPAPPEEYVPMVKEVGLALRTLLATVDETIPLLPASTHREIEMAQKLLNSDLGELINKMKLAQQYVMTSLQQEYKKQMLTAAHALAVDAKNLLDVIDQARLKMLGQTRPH
Numbers stand for hits; 0 = inactive; - = no result shown. This is a sample that favours compounds with a hit; in the whole collection about 6.9% have one here. Unless noted, no stated cut-off is given here; in the data, active means inhibition above about 30%; inactive means the rest.

SMILES	PostGolgi yeast	PostGolgi ctrl	Calb biofilm kill	Ecoli tolC	PTK2B oligo ant	FAK blocker
CC1Cc2ccccc2N1C(=O)Cn1c(=O)oc2cc(S(=O)(=O)NC3CCCC3)ccc21 (stereo unspecified)	0	0	0	74	-	0
COc1ccc(C(C(=O)NC2CCCCC2)N(Cc2cccs2)C(=O)Cc2c[nH]c3ccccc23)cc1OC (stereo unspecified)	0	0	-	-	0	0
CCNC(=O)N1c2ccc(OCC)cc2C(C)=CC1(C)C	0	0	-	0	0	0
Cc1oc(-c2ccc(Cl)cc2)nc1CN1CCC(C(=O)N2CCN(Cc3ccccc3)CC2)CC1	0	33	0	0	-	0
COc1ccc(-c2cn3nc4c(nc3n2)CCCC4)cc1	0	0	0	-	0	0
Cc1cccc(Cc2c(C)nc3c(C(=O)NCc4ccco4)cnn3c2C)c1	0	33	0	75	0	0
Cc1noc(C)c1C(=O)N1CCN(Cc2ccc3c(c2)OCO3)CC1	0	0	0	0	0	0
COc1ccc(N2CCN(c3ncnc4c3[nH]c3ccccc34)CC2)cc1	0	0	0	-	-3.47	0
Cc1c(CCC(=O)O)c(=O)oc2cc3occ(-c4ccc(F)cc4)c3cc12	0	0	0	100	0	0
COc1cc(NS(=O)(=O)c2ccc(NC(=O)c3ccco3)cc2)nc(OC)n1	0	35	0	0	0	0
COc1cccc(-c2cc(C(=O)Nc3c(C)nn(Cc4ccccc4C)c3C)no2)c1	0	0	0	71	0	0
CN(C(=O)CSc1nnc2ccccn12)C1CCS(=O)(=O)C1 (stereo unspecified)	0	0	0	-	0	0
COc1ccc(-c2nnn(CC(=O)NCc3cccs3)n2)cc1OC	0	0	0	-	0	0
CC(=O)OCC(=O)[C@@]1(O)CC[C@H]2[C@@H]3CCC4=CC(=O)C=C[C@]4(C)[C@@]3(Cl)[C@@H](Cl)C[C@@]21C	-	-	0	0	-	-
O=c1[nH]c(=O)n(-c2ccccc2)c2c1C(C(F)(F)F)(C(F)(F)F)N=C(CCC1CCCCC1)N2	-	-	-	-	-3.6	-
OCCn1c(SCCOc2ccccc2F)nc2ccccc21	0	41	0	0	0	0
COc1ccc(CNC(=O)c2cc(C3CC3)on2)cc1	0	33	0	0	-	-
CC1CCCCC1NC(=O)C(Cc1ccccc1)NS(=O)(=O)c1cccs1 (stereo unspecified)	0	0	0	-	0	0
Cc1ccc(NC(=S)NCCN2CCOCC2)cc1C	0	0	-	-	0	0
COc1cccc(OCC(=O)N(Cc2nc(-c3ccc(Cl)cc3)no2)C(C)C)c1	0	54	0	63	-	0
COc1ccc(-c2cc(-c3cc(F)ccc3O)[nH]n2)cc1OC	0	30	0	81	0	0
COC(=O)c1ccc(CN(c2ccc(C)cc2)S(=O)(=O)c2ccc3c(c2)OCCO3)o1	0	0	0	0	-3.3	0
Cc1ccc(-n2ncc(C#N)c2/N=C/N2CCOCC2)cc1	0	0	0	0	0	0
CCN(c1cccc(C)c1)S(=O)(=O)c1ccc2c3c(cccc13)C(=O)N2	-	-	0	-	-3.1	0
COCc1cc(Sc2cccc(Cl)c2Cl)nc(-c2ccccc2)n1	0	0	-	-	0	0
SMILES	PostGolgi yeast	PostGolgi ctrl	Calb biofilm kill	Ecoli tolC	PTK2B oligo ant	FAK blocker
CC(=O)NCc1nc2ccccc2n1Cc1ccccc1C	0	0	0	0	-	0
CC12CCC(c3c(C(=O)Nc4nccs4)nn(-c4ccccc4)c31)C2(C)C (stereo unspecified)	39	0	0	0	0	0
Cc1cc(C(=O)Nc2nc3c(s2)CCCC3)no1	0	0	0	0	0	0
Cc1ccc(NC(=O)c2cc3c(s2)CCC3)cc1S(=O)(=O)N1CCOCC1	0	0	0	-	-3.2	0
CCSc1nnc(-c2cnn(-c3ccccc3)c2-n2cccc2)n1C	0	0	0	-	0	0
O=C(NCc1ccncc1)C(=O)NCC(c1ccco1)N1CCN(c2ccc(F)cc2)CC1 (stereo unspecified)	-	-	-	-	0	-
CCOC(=O)c1c(C)[nH]c(C(=O)Cn2nnc(-c3ccccc3Cl)n2)c1C	0	0	0	0	0	0
CCOc1ccc(NC(=O)N(C2CCCCC2)C(C)c2ccncc2)cc1 (stereo unspecified)	0	0	-	0	0	0
CC(O)c1ccc2c(c1)OCCOCCN(C)CCOCCO2 (stereo unspecified)	0	0	0	0	0	0
CN(C)CCNc1oc(-c2ccccc2F)nc1C#N	0	0	0	0	-	0
CC(=O)N1N=C(c2ccc(C)cc2)OC1c1ccc(C)cc1 (stereo unspecified)	0	34	0	-	0	0
Cn1c(NCc2ccco2)nc2c1c(=O)n(Cc1ccc(Cl)c(Cl)c1)c(=O)n2C	0	49	0	0	0	0
